In ChEMBL document CHEMBL2040742, “Predicting and improving the membrane permeability of peptidic small molecules” (J Med Chem, 2012):

What was measured:
Format in all cases: ADME, cell-based, Canis lupus familiaris
Conditions in all cases: dog
MDCK [1] = assay: Apparent permeability from basal to apical side of MDCK cells expressing MDR1 at 2 uM by LC-MS/MS analysis
Method in brief: (§1)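 MDR1-MDCK monolayers grown on PET inserts (seeded 2 × 10⁵ cells/cm², 4-6 days to confluence). Compound diluted from 10 mM stock into HBSS pH 7.4 to 2 μM, dosed apically or basolaterally. Analyte quantified by LC-MS/MS as analyte/IS peak area ratio. Papp from 0.084 cm² monolayer area and initial donor concentration. Triplicate, reported as means.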

MDCK [2] = assay: Efflux ratio of apparent permeability from basal to apical side to apical to basal side of MDCK cells expressing MDR1 at 2 uM by LC-MS/MS analysis
MDCK [3] = assay: Apparent permeability from apical to basal side of MDCK cells expressing MDR1 at 2 uM by LC-MS/MS analysis; method in brief: as §1

Papp (MDCK [1]) [nm/s]	Ratio (MDCK [2])	Papp (MDCK [3]) [nm/s]	SMILES
134	3.1	43.1	NC(=O)[C@H](Cc1ccncc1)NC(=O)OCc1ccccc1
211	0.86	246	NC(=O)[C@H](Cc1ccccc1)NC(=O)OCc1ccccc1
29.4	5.8	5.1	N#CCNC(=O)[C@H](Cc1c[nH]cn1)NC(=O)OCc1ccccc1
